{"source": "paper PMC9653025", "about": "(Drug Design, Development and Therapy, 2022)", "key": {"[1]": {"details": "healthy subjects, single oral dose 30, 60, 90 and 200mg imrecoxib; cited from earlier work"}, "[2]": {"type": "in vivo, healthy Chinese subjects", "details": "single oral 100 mg imrecoxib, plasma", "procedure,_shortened": "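Open-label parallel Phase I study in healthy Chinese adults aged 18–85 y, BMI 19–28 kg/m2, 1:1 sex. Single 100 mg tablet of test compound taken orally with 240 mL water after a 4 h fast. EDTA blood drawn predose and 0.5–72 h after dosing; plasma stored at −70°C. Parent compound plus hydroxyl and carboxyl metabolites measured by LC-MS/MS (C18, MRM, acetonitrile precipitation, internal standard). Non-compartmental analysis; group geometric mean ratios with 90% CI.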"}, "COX-1/COX-2": {"test_system": "COX-1/COX-2", "details": "cited from earlier work"}, "Safety and tolerability": {"assay": "Safety and tolerability", "type": "in vivo, healthy Chinese subjects", "procedure,_shortened": "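Single 100 mg oral tablet given after fasting; subjects kept in a supervised Phase I ward until 72 h post-dose. Tolerability tracked through adverse-event monitoring, physical examinations, haematology, blood biochemistry, urinalysis and 12-lead ECG; clinical laboratory tests run in a CAP-accredited hospital laboratory. Elderly and non-elderly groups assessed in parallel.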"}, "[3]": {"details": "Elderly Group (N=9), single oral 100 mg imrecoxib"}, "[4]": {"details": "Elderly Group (N=9), single oral 100 mg imrecoxib, subjects (%)"}, "[5]": {"details": "Non-Elderly Group (N=10), single oral 100 mg imrecoxib"}, "[6]": {"details": "Non-Elderly Group (N=10), single oral 100 mg imrecoxib, subjects (%)"}}, "note": "Like-named read-outs stand apart in the source and are kept apart here.", "data": [{"smiles": "CCCN1CC(c2ccc(S(C)(=O)=O)cc2)=C(c2ccc(C)cc2)C1=O", "note": "[M0, imrecoxib]", "values": [{"measurement": "Dose dependence of pharmacokinetics", "setting": "[1]", "value": "linear dynamic characteristics"}, {"measurement": "Tmax", "setting": "[1]", "value": "about 2 hours"}, {"measurement": "Geometric Mean AUC0-∞", "setting": "[2]; Group A (N=10), non-elderly", "value": 148, "unit": "h*ng/m"}, {"measurement": "Geometric Mean AUC0-∞", "setting": "[2]; Group B (N=9), elderly", "value": 193, "unit": "h*ng/m"}, {"measurement": "Geometric Mean Ratio B/A of AUC0-t", "setting": "[2]; elderly (B) / non-elderly (A)", "value": 134, "unit": "%"}, {"measurement": "Geometric Mean Ratio B/A of AUC0-∞", "setting": "[2]; elderly (B) / non-elderly (A)", "value": 130, "unit": "%"}, {"measurement": "Geometric Mean Ratio B/A of Cmax", "setting": "[2]; elderly (B) / non-elderly (A)", "value": 139, "unit": "%"}, {"measurement": "IC50COX-1/IC50COX-2 value", "setting": "COX-1/COX-2", "value": 6.39}, {"measurement": "IC50COX-1/IC50COX-2 value relative to celecoxib", "setting": "COX-1/COX-2", "value": 77, "unit": "%"}, {"measurement": "All adverse events, Severity Grade I", "setting": "Safety and tolerability; [3]", "value": 2}, {"measurement": "Aspartate transaminase increased, Severity Grade I", "setting": "Safety and tolerability; [3]", "value": 1}, {"measurement": "Aspartate transaminase increased, Severity Grade II", "setting": "Safety and tolerability; [3]", "value": 0}, {"measurement": "Aspartate transaminase increased, Severity Grade III", "setting": "Safety and tolerability; [3]", "value": 0}, {"measurement": "Blood bilirubin increased, Severity Grade I", "setting": "Safety and tolerability; [3]", "value": 1}, {"measurement": "Blood bilirubin increased, Severity Grade II", "setting": "Safety and tolerability; [3]", "value": 0}, {"measurement": "Blood bilirubin increased, Severity Grade III", "setting": "Safety and tolerability; [3]", "value": 0}, {"measurement": "Blood glucose increased, Severity Grade I", "setting": "Safety and tolerability; [3]", "value": 0}, {"measurement": "Blood glucose increased, Severity Grade II", "setting": "Safety and tolerability; [3]", "value": 0}, {"measurement": "Blood glucose increased, Severity Grade III", "setting": "Safety and tolerability; [3]", "value": 0}, {"measurement": "White blood cell increased, Severity Grade I", "setting": "Safety and tolerability; [3]", "value": 0}, {"measurement": "White blood cell increased, Severity Grade II", "setting": "Safety and tolerability; [3]", "value": 0}, {"measurement": "White blood cell increased, Severity Grade III", "setting": "Safety and tolerability; [3]", "value": 0}, {"measurement": "Acute upper respiratory infection, Incidence (%)", "setting": "Safety and tolerability; [4]", "value": "0(0.0%)"}, {"measurement": "All adverse events, Incidence (%)", "setting": "Safety and tolerability; [4]", "value": "2(22.2%)"}, {"measurement": "Aspartate transaminase increased, Incidence (%)", "setting": "Safety and tolerability; [4]", "value": "1(11.1%)"}, {"measurement": "Blood bilirubin increased, Incidence (%)", "setting": "Safety and tolerability; [4]", "value": "1(11.1%)"}, {"measurement": "Blood glucose increased, Incidence (%)", "setting": "Safety and tolerability; [4]", "value": "0(0.0%)"}, {"measurement": "Fibrinogen decreased, Incidence (%)", "setting": "Safety and tolerability; [4]", "value": "0(0.0%)"}, {"measurement": "White blood cell increased, Incidence (%)", "setting": "Safety and tolerability; [4]", "value": "0(0.0%)"}, {"measurement": "All adverse events, Severity Grade I", "setting": "Safety and tolerability; [5]", "value": 2}, {"measurement": "Aspartate transaminase increased, Severity Grade I", "setting": "Safety and tolerability; [5]", "value": 0}, {"measurement": "Aspartate transaminase increased, Severity Grade II", "setting": "Safety and tolerability; [5]", "value": 0}, {"measurement": "Aspartate transaminase increased, Severity Grade III", "setting": "Safety and tolerability; [5]", "value": 0}, {"measurement": "Blood bilirubin increased, Severity Grade I", "setting": "Safety and tolerability; [5]", "value": 0}, {"measurement": "Blood bilirubin increased, Severity Grade II", "setting": "Safety and tolerability; [5]", "value": 0}, {"measurement": "Blood bilirubin increased, Severity Grade III", "setting": "Safety and tolerability; [5]", "value": 0}, {"measurement": "Blood glucose increased, Severity Grade I", "setting": "Safety and tolerability; [5]", "value": 1}, {"measurement": "Blood glucose increased, Severity Grade II", "setting": "Safety and tolerability; [5]", "value": 0}, {"measurement": "Blood glucose increased, Severity Grade III", "setting": "Safety and tolerability; [5]", "value": 0}, {"measurement": "Fibrinogen decreased, Severity Grade I", "setting": "Safety and tolerability; [5]", "value": 1}, {"measurement": "White blood cell increased, Severity Grade I", "setting": "Safety and tolerability; [5]", "value": 1}, {"measurement": "White blood cell increased, Severity Grade II", "setting": "Safety and tolerability; [5]", "value": 0}, {"measurement": "White blood cell increased, Severity Grade III", "setting": "Safety and tolerability; [5]", "value": 0}, {"measurement": "Aspartate transaminase increased, Incidence (%)", "setting": "Safety and tolerability; [6]", "value": "0(0.0%)"}, {"measurement": "Blood bilirubin increased, Incidence (%)", "setting": "Safety and tolerability; [6]", "value": "0(0.0%)"}, {"measurement": "Severity of all the AEs", "setting": "Safety and tolerability; both groups, recovered without any medical intervention", "value": "mild"}, {"measurement": "Gastrointestinal, cardiovascular or renal side effects observed", "setting": "Safety and tolerability; both groups, single oral 100 mg imrecoxib", "value": "No concomitant gastrointestinal, cardiovascular or renal side effects"}, {"measurement": "AEs considered to be ADRs", "setting": "Safety and tolerability; elderly group", "value": "Increased aspartate transaminase and blood bilirubin"}, {"measurement": "Tolerability", "setting": "Safety and tolerability; non-elderly and elderly healthy subjects, oral", "value": "well tolerated"}, {"measurement": "AEs regarded as adverse drug reaction (ADR)", "setting": "Safety and tolerability; non-elderly group", "value": "increased blood glucose"}]}, {"smiles": "CS(=O)(=O)c1ccc(C2=C(c3ccccc3)C(=O)OC2)cc1", "note": "[rofecoxib]", "values": [{"measurement": "IC50COX-1/IC50COX-2 value", "setting": "COX-1/COX-2", "value": "above 213"}]}]}
